These results are taken from ChEMBL document CHEMBL2331485, “Pyrimidoaminotropanes as potent, selective, and efficacious small molecule kinase inhibitors of the mammalian target of rapamycin (mTOR)” (J Med Chem, 2013).

In general, IC50 refers to the concentration that gives 50% inhibition. The term EC50 denotes the concentration that produces a half-maximal response. Read a low EC50 as a more potent agent. The clearance is the rate of elimination divided by the concentration. High values mean efficient removal, low ones inefficient removal. The half-life is the time needed for the level to fall by half in the phase considered. Low values mean rapid decline, high ones slow decline.

Structures are written as SMILES. Values after ≈ are worked out from the molar mass of the structure shown. A value given as a limit tells only on which side of the number the result lay.

Series [1] can be described thus: Kinetic solubility of the compound. The class given is physicochemical. To be noted: for solubility kinetic: read-out: Kinetic_solubility.
In a further series the target is Cytochrome P450 3A4 (Homo sapiens, UniProt P08684). In words: Time dependent inhibition of human CYP3A4 preincubated for 30 mins in presence of NADPH. In kind it is ADME. A digest of the protocol:
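TDI IC50 is the inhibitor concentration giving 50% loss of CYP3A4 activity after a 30 min pre-incubation with NADPH. It is reported as clean where no IC50 could be measured.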

A short description of series [2]: Inhibition of mTORC2 in human NCI-PC3 cells assessed as inhibition of AKT phosphorylation.
Series [3] can be described thus: Cytotoxicity against human MCF7 neo/Her2 cells after 3 days by CellTiter-Glo assay. Conditions: MCF7, 72 h.
The next series deals with PC-3. Kind of series: Cytotoxicity against human PC3 cells after 4 days by CellTiter-Glo assay. To be noted: PC-3, 96 h.
Series [4] can be described thus: Oral bioavailability in mouse at 5 mg/kg. Conditions: in vivo. The class given is ADME, organism-based. A digest of the protocol:
(§1)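 Mouse PK used iv dosing at 1 mg/kg as a 60% PEG solution and po dosing at 5 mg/kg as a suspension in MCT. Clearance, unbound clearance, Vss, t1/2 and oral bioavailability were derived from these doses.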

Series [5] can be described thus: Plasma protein binding in human at 5 uM after 4 hrs by rapid equilibrium dialysis. Conditions: read-out: PPB (converted). In kind it is ADME, cell-free. (In general: In equilibrium dialysis only unbound substance equilibrates across the membrane.)
Series [6] can be described thus: Plasma protein binding in mouse at 5 uM after 4 hrs by rapid equilibrium dialysis. To be noted: read-out: PPB (converted). The class given is ADME, cell-free.
A further series concerns Mus musculus. Kind of series: Unbound clearance in mouse at 1 mg/kg, iv. Further details: dose 1 mg/kg, route intravenous. Conditions: in vivo. In kind it is ADME, organism-based. The method in brief:
as §1

Series [7] can be described thus: Clearance in mouse at 1 mg/kg, iv. In kind it is ADME, organism-based. Also on record: dose 1 mg/kg, route intravenous. Conditions: in vivo. A digest of the protocol:
as §1

Series [8] in a line: Half life in mouse at 1 mg/kg, iv. In kind it is ADME, organism-based. Further details: dose 1 mg/kg, route intravenous. Conditions: in vivo. The method in brief: as §1
A short description of series [9]: Clearance in human liver microsomes. The class given is ADME, Microsome.
Series [10] in a line: Plasma protein binding in rat at 5 uM after 4 hrs by rapid equilibrium dialysis. In kind it is ADME, cell-free. Conditions: read-out: PPB (converted).
Series [11] in a line: Clearance in rat liver microsomes. In kind it is ADME, Microsome.
Series [12] in a line: Volume of distribution at steady state in mouse at 1 mg/kg, iv. The class given is ADME, organism-based. Further details: dose 1 mg/kg, route intravenous. Conditions: in vivo, read-out: Vdss. The method in brief:
as §1

A short description of series [13]: Clearance in mouse liver microsomes. The class given is ADME, Microsome. On the technique in general: Liver microsomes are a subcellular fraction often used to study metabolism.
Series [14] is described as follows: Antitumor activity against human MCF7-neo/Her2 xenografted in nude mouse at 37 mg/kg, qd measured after 14 days. In kind it is functional. To be noted: 336 h, read-out: TGI. (In general: A xenograft is tissue or cells of one species grown in another, often human tumour cells in immunodeficient mice.)

Chain of Cytochrome P450 3A4 (P08684 whole entry): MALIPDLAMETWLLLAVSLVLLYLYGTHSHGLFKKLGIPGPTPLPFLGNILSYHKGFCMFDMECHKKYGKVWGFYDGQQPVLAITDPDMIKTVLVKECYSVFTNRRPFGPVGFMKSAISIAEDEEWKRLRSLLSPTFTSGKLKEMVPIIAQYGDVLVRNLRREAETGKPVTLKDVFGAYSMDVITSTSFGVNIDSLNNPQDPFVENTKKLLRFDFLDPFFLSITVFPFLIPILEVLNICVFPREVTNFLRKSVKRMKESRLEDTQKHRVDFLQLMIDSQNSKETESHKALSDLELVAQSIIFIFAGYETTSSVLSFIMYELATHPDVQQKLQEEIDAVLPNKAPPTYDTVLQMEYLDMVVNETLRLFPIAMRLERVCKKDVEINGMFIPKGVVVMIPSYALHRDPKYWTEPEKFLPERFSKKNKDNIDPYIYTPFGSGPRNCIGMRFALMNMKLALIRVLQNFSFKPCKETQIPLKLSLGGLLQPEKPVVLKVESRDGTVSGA

`CCNC(=O)Nc1ccc(-c2nc3c(c(N4CCOC[C@@H]4C)n2)[C@H]2CC[C@@H](C3)N2C2COC2)cc1`: the solubility kinetic in series [1] was over 75 µM. Further, the half-maximal inhibitory concentration (IC50) on Cytochrome P450 3A4 is over 10000 nM; in series [2] it was 29 nM. The EC50 is 268 nM in series [3] and 180 nM with PC-3.
On to `CCNC(=O)Nc1ccc(-c2nc3c(c(N4CCOC[C@@H]4C)n2)CN(C2COC2)CC3)cc1`, for which the solubility kinetic in [1] came to 40 µM (≈ 18.1 µg/mL). Further, the IC50 at Cytochrome P450 3A4 worked out at 2500 nM. Besides, the EC50 in [3] is 1200 nM; with PC-3, 797 nM.
As to `CCNC(=O)Nc1ccc(-c2nc3c(c(N4CCOC[C@@H]4C)n2)[C@H]2CC[C@@H](C3)N2S(C)(=O)=O)cc1`, the solubility kinetic in series [1] is over 75 µM. Further, the IC50 stood at 5000 nM at Cytochrome P450 3A4 and 18 nM in [2]. For the same compound, the results for the EC50 (in [3]; in the series with PC-3) were 806 nM and 260 nM, respectively.
For `CCNC(=O)Nc1ccc(-c2nc3c(c(N4CCOC[C@@H]4C)n2)C[C@@H]2CC[C@H]3N2C(C)=O)cc1`, the bioavailability in series [4] turned out to be 40%. In addition, the fraction unbound at 4 h, 5 µM in series [5] was 0.16; in series [6] it was 0.02; in series [10] it was 0.16. This compound gave a CL free in the series on Mus musculus of 200 mL/min/kg. This compound also showed a clearance in series [7] of 4.62 mL/min/kg. In addition, the half-life in series [8] is 1.2 h. The Kinetic_solubility entry in series [1] is reported as “soluble”. In addition, in [2], the IC50 was found to be 2 nM. Further, the CLhep predicted is 15 mL/min/kg in series [9], 24 mL/min/kg in [11] and 42 mL/min/kg in series [13]. Also, the figures for the concentration giving a half-maximal response (EC50) (in [3]; in the series on PC-3) were 61 nM and 16 nM, respectively. The Vd in [12] was 0.54 L/kg.
Consider `CCNC(=O)Nc1ccc(-c2nc3c(c(N4CCOC[C@@H]4C)n2)C[C@@H]2CC[C@H]3N2C(=O)COC)cc1`, for which the bioavailability in [4] stood at 47%. Moreover, the fraction unbound at 4 h, 5 µM in [5] is 0.27; in [6], 0.07; in series [10], 0.21. In addition, the CL free with Mus musculus came to 134 mL/min/kg. This compound yielded a clearance in [7] of 9.38 mL/min/kg. This compound had a half-life in [8] of 0.82 h. Moreover, in [1], the Kinetic_solubility entry is listed as “soluble”. In addition, in series [2], the IC50 was 2.2 nM. Besides, the CLhep predicted in series [9] was 17 mL/min/kg; in series [11], 31 mL/min/kg; in series [13], 69 mL/min/kg. For the same compound, the results for the EC50 (in [3]; with PC-3) were 36 nM and 47 nM, respectively. Besides, the Vd in series [12] is 0.66 L/kg.
Turning to `CCNC(=O)Nc1ccc(-c2nc3c(c(N4CCOC[C@@H]4C)n2)[C@@H]2CC[C@H](C3)N2C2COC2)cc1`, the solubility kinetic in series [1] was over 75 µM. Moreover, in [2], the 50% inhibitory concentration (IC50) was determined as 45 nM. Further, the EC50 in [3] was determined as 971 nM; with PC-3 it was 579 nM.
Take `CCNC(=O)Nc1ccc(-c2nc3c(c(N4CCOC[C@@H]4C)n2)C[C@@H]2CC[C@H]3N2C(C)(C)C(=O)NC)cc1`: the Kinetic_solubility result in series [1] is “soluble”. Also, in series [2], the IC50 came out at 0.6 nM. Besides, the figures for the EC50 (in [3]; with PC-3) were 17 nM and 13 nM, respectively.
Consider `CCNC(=O)Nc1ccc(-c2nc3c(c(N4CCOC[C@@H]4C)n2)CCN(C2COC2)C3)cc1` [RG-7603], for which, in the series on Mus musculus, the CL free turned out to be 100 mL/min/kg. Moreover, the inhibition in vivo at 37 mg/kg in [14] came to 60%. Moreover, the IC50 in series [3] stood at 567 nM; in the series on PC-3, 270 nM.
With `CCNC(=O)Nc1ccc(-c2nc3c(c(N4CCOC[C@@H]4C)n2)C[C@H]2CC[C@@H]3N2C)cc1`, in series [1], the Kinetic_solubility result is reported as “soluble”. Further, in series [2], the IC50 stood at 16 nM. Moreover, the EC50 in series [3] is 489 nM; with PC-3, 123 nM.
On to `CCNC(=O)Nc1ccc(-c2nc3c(c(N4CCOC[C@@H]4C)n2)[C@H]2CC[C@@H](C3)N2CC)cc1`, for which the solubility kinetic in [1] is over 75 µM. Besides, the IC50 in series [2] is 3.2 nM. The EC50 in series [3] was found to be 184 nM; in the series with PC-3 it was 145 nM.
For `CCNC(=O)Nc1ccc(-c2nc3c(c(N4CCOC[C@@H]4C)n2)C[C@@H]2CC[C@H]3N2S(C)(=O)=O)cc1`, in series [4], the bioavailability turned out to be 53%. In addition, the results for the fraction unbound at 4 h, 5 µM in series [5], in series [6] and in series [10] were 0.14, 0.05 and 0.1, respectively. In the series with Mus musculus, this compound showed a CL free of 342 mL/min/kg. This compound yielded a clearance in [7] of 17.8 mL/min/kg. Further, in series [8], the half-life was 1.02 h. In [1], the Kinetic_solubility result is on record as “soluble”. In addition, the IC50 was 5000 nM at Cytochrome P450 3A4 and 1.6 nM in [2]. The results for the CLhep predicted in [9], in series [11] and in series [13] were 11 mL/min/kg, 26 mL/min/kg and 49 mL/min/kg, respectively. The EC50 came to 47 nM in series [3] and 25 nM with PC-3. For the same compound, the Vd in series [12] was determined as 1.59 L/kg.
On to `CCNC(=O)Nc1ccc(-c2nc3c(c(N4CCOC[C@@H]4C)n2)[C@H]2CC[C@@H](C3)N2C(C)=O)cc1`, for which, in [1], the solubility kinetic is over 75 µM. The IC50 on Cytochrome P450 3A4 is 7300 nM; in [2] it was 30 nM. Also, the EC50 is 460 nM in [3] and 180 nM with PC-3.
Take `CCNC(=O)Nc1ccc(-c2nc3c(c(N4CCOC[C@@H]4C)n2)[C@@H]2CC[C@H](C3)N2C)cc1`: the bioavailability in series [4] is 82%. For the same compound, the fraction unbound at 4 h, 5 µM in series [5] was 0.81; in series [6], 0.54; in series [10] it was 0.8. In the series with Mus musculus, this compound showed a CL free of 53 mL/min/kg. This compound displayed a clearance in series [7] of 34 mL/min/kg. The compound also had a half-life in [8] of 1.07 h. The solubility kinetic in series [1] was over 75 µM. Moreover, in series [2], the IC50 was determined as 6.7 nM. Further, the CLhep predicted was 15 mL/min/kg in [9], 28 mL/min/kg in series [11] and 58 mL/min/kg in series [13]. Further, the results for the EC50 (in series [3]; in the series on PC-3) were 158 nM and 152 nM, respectively. Further, the Vd in series [12] came to 2.6 L/kg.
`CCNC(=O)Nc1ccc(-c2nc3c(c(N4CCOC[C@@H]4C)n2)C[C@@H]2CC[C@H]3N2C)cc1`: the bioavailability in [4] came to 133%. Moreover, the fraction unbound at 4 h, 5 µM was 0.14 in series [6] and 0.32 in series [10]. Also, the CL free in the series on Mus musculus stood at 165 mL/min/kg. In series [7], this compound had a clearance of 24 mL/min/kg. Further, the half-life in series [8] was 1.3 h. Further, the Kinetic_solubility entry in series [1] is “soluble”. The IC50 in series [2] is 2.1 nM. Moreover, the CLhep predicted in series [9] is 14 mL/min/kg; in series [11] it was 22 mL/min/kg; in series [13], 50 mL/min/kg. Besides, the EC50 is 84 nM in series [3] and 37 nM in the series with PC-3. Moreover, the Vd in series [12] worked out at 1.5 L/kg.
